In ChEMBL document CHEMBL1152661, “Synthesis of tetraglucosyl- and tetrapolyamine-tetrabenzoporphyrin conjugates for an application in PDT” (Bioorg Med Chem, 2009):
In brackets after ≈: the same amount, converted by molar mass. Values belong to the molecule of their own block, whether it stands above or below them.

What was measured:
[1] = Induction of singlet oxygen production assessed as appearance of ergosterol acetate epidioxide at 10 uM after 10 mW/cm'2 irradiation for 30 mins by TLC; assay type: physicochemical; settings: 0.5 h
[2] = test system: HaCaT; test: Photocytotoxicity against human HaCaT cells preincubated for 24 hrs in dark followed by illumination at 5.5 x 10^-2 mW/cm'2 light measured after 24 hrs post illumination by MTT assay; assay type: functional, cell-based
[3] = test system: MCF7; test: Photocytotoxicity against human MCF7 cells preincubated for 24 hrs in dark followed by illumination at 5.5 x 10^-2 mW/cm'2 light measured after 24 hrs post illumination by MTT assay; assay type: functional, cell-based
[4] = Photostability assessed as residual absorbance at 2.5 mW/cm'2 irradiation for 15 mins by photobleaching test; assay type: physicochemical; settings: read-out: Stability
Method in brief: (§1)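 Solutions were irradiated with white light at fluence 2.5 mW/cm2. Absorbance was measured at the Soret band maximum and reported as % residual absorbance versus irradiation time.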

[5] = Octanol-water partition coefficient, log P at 300 uM by absorption spectroscopy; assay type: physicochemical
Method in brief: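 1-Octanol/water partitioning at 25 °C using equal volumes of water and 1-octanol. Dye solution at 300 µM was vortexed and centrifuged. Aliquots of each phase were diluted separately into MeOH, and dye concentration was read by absorption spectroscopy. log P = log([dye]octanol/[dye]water).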

[6] = Photostability assessed as residual absorbance at 2.5 mW/cm'2 irradiation for 60 mins by photobleaching test; assay type: physicochemical; settings: read-out: Stability; method in brief: as §1
[7] = Photostability assessed as residual absorbance at 2.5 mW/cm'2 irradiation for 30 mins by photobleaching test; assay type: physicochemical; settings: read-out: Stability; method in brief: as §1
[8] = Photostability assessed as residual absorbance at 2.5 mW/cm'2 irradiation for 45 mins by photobleaching test; assay type: physicochemical; settings: read-out: Stability; method in brief: as §1
[9] = Homo sapiens, HaCaT, read-out: IC50
[10] = Homo sapiens, MCF7, read-out: IC50

Activity [1]: Active
Molecule: PORFIMER SODIUM
IC50 ([2]; hacat): 0.0787 µg/mL
IC50 ([3]; mcf7): 1.224 µg/mL

remaining at 0.25 h [4]: 100%
Activity [1]: Active
logP at 300 µM [5]: -0.47
remaining at 1 h [6]: 97%
remaining at 0.5 h [7]: 100%
remaining at 0.75 h [8]: 99%
Molecule: NCCCNCCCCN(CCCN)CCCCNC(=O)c1ccc(-c2c3nc(c(-c4ccc(C(=O)NCCCCN(CCCN)CCCCNCCCN)cc4)c4[nH]c(c(-c5ccc(C(=O)NCCCCN(CCCN)CCCCNCCCN)cc5)c5nc(c(-c6ccc(C(=O)NCCCCN(CCCN)CCCCNCCCN)cc6)c6[nH]c2c2ccccc62)-c2ccccc2-5)c2ccccc42)-c2ccccc2-3)cc1
IC50 ([2]; hacat): Not Active
IC50 ([3]; mcf7): Not Active

remaining at 0.25 h [4]: 100%
Activity [1]: Active
logP at 300 µM [5]: 0.18
remaining at 1 h [6]: 95%
remaining at 0.5 h [7]: 99%
remaining at 0.75 h [8]: 98%
Molecule: OC[C@H]1O[C@@H](Oc2ccc(-c3c4nc(c(-c5ccc(O[C@@H]6O[C@H](CO)[C@@H](O)[C@H](O)[C@H]6O)cc5)c5[nH]c(c(-c6ccc(O[C@@H]7O[C@H](CO)[C@@H](O)[C@H](O)[C@H]7O)cc6)c6nc(c(-c7ccc(O[C@@H]8O[C@H](CO)[C@@H](O)[C@H](O)[C@H]8O)cc7)c7[nH]c3c3ccccc73)-c3ccccc3-6)c3ccccc53)-c3ccccc3-4)cc2)[C@H](O)[C@@H](O)[C@@H]1O
IC50 [2, 9]: 0.971 µg/mL (≈ 0.636 µM)
IC50 [3, 10]: 8.41 µg/mL (≈ 5.51 µM)

Activity [1]: Active
Molecule: CC(C)(C)OC(=O)NCCCCN(CCCCNC(=O)c1ccc(-c2c3nc(c(-c4ccc(C(=O)NCCCCN(CCCCNC(=O)OC(C)(C)C)CCCNC(=O)OC(C)(C)C)cc4)c4[nH]c(c(-c5ccc(C(=O)NCCCCN(CCCCNC(=O)OC(C)(C)C)CCCNC(=O)OC(C)(C)C)cc5)c5nc(c(-c6ccc(C(=O)NCCCCN(CCCCNC(=O)OC(C)(C)C)CCCNC(=O)OC(C)(C)C)cc6)c6[nH]c2c2ccccc62)-c2ccccc2-5)c2ccccc42)-c2ccccc2-3)cc1)CCCNC(=O)OC(C)(C)C

Second part, the molecule before the results:

Molecule: CC(=O)OC[C@H]1O[C@H](OCC(=O)NCOCCOCCNC(=O)c2ccc(-c3c4nc(c(-c5ccc(C(=O)NCCOCCOCNC(=O)CO[C@H]6O[C@H](COC(C)=O)[C@@H](OC(C)=O)[C@H](OC(C)=O)[C@H]6O)cc5)c5[nH]c(c(-c6ccc(C(=O)NCCOCCOCNC(=O)CO[C@H]7O[C@H](COC(C)=O)[C@@H](OC(C)=O)[C@H](OC(C)=O)[C@H]7O)cc6)c6nc(c(-c7ccc(C(=O)NCCOCCOCNC(=O)CO[C@H]8O[C@H](COC(C)=O)[C@@H](OC(C)=O)[C@H](OC(C)=O)[C@H]8O)cc7)c7[nH]c3c3ccccc73)-c3ccccc3-6)c3ccccc53)-c3ccccc3-4)cc2)[C@H](O)[C@@H](OC(C)=O)[C@@H]1OC(C)=O
Activity [1]: Active

Molecule: O=C1OC2(c3ccccc31)c1cc(Br)c(O)c(Br)c1Oc1c2cc(Br)c(O)c1Br [EOSIN]
Activity [1]: Active

Molecule: CC(C)(C)OC(=O)NCCOCCOCCNC(=O)c1ccc(-c2c3nc(c(-c4ccc(C(=O)NCCOCCOCCNC(=O)OC(C)(C)C)cc4)c4[nH]c(c(-c5ccc(C(=O)NCCOCCOCCNC(=O)OC(C)(C)C)cc5)c5nc(c(-c6ccc(C(=O)NCCOCCOCCNC(=O)OC(C)(C)C)cc6)c6[nH]c2c2ccccc62)-c2ccccc2-5)c2ccccc42)-c2ccccc2-3)cc1
Activity [1]: Active

Molecule: NCCCCN(CCCN)CCCCNC(=O)c1ccc(-c2c3nc(c(-c4ccc(C(=O)NCCCCN(CCCN)CCCCN)cc4)c4[nH]c(c(-c5ccc(C(=O)NCCCCN(CCCN)CCCCN)cc5)c5nc(c(-c6ccc(C(=O)NCCCCN(CCCN)CCCCN)cc6)c6[nH]c2c2ccccc62)-c2ccccc2-5)c2ccccc42)-c2ccccc2-3)cc1
remaining at 0.25 h [4]: 100%
Activity [1]: Active
logP at 300 µM [5]: -0.21
remaining at 1 h [6]: 96%
remaining at 0.5 h [7]: 99%
remaining at 0.75 h [8]: 97%
IC50 [2, 9]: 3.42 µg/mL (≈ 1.92 µM)
IC50 [3, 10]: 7.28 µg/mL (≈ 4.08 µM)

Molecule: CC(C)(C)OC(=O)NCCCN(CCCCNC(=O)c1ccc(-c2c3nc(c(-c4ccc(C(=O)NCCCCN(CCCCN(CCCNC(=O)OC(C)(C)C)C(=O)OC(C)(C)C)CCCNC(=O)OC(C)(C)C)cc4)c4[nH]c(c(-c5ccc(C(=O)NCCCCN(CCCCN(CCCNC(=O)OC(C)(C)C)C(=O)OC(C)(C)C)CCCNC(=O)OC(C)(C)C)cc5)c5nc(c(-c6ccc(C(=O)NCCCCN(CCCCN(CCCNC(=O)OC(C)(C)C)C(=O)OC(C)(C)C)CCCNC(=O)OC(C)(C)C)cc6)c6[nH]c2c2ccccc62)-c2ccccc2-5)c2ccccc42)-c2ccccc2-3)cc1)CCCCN(CCCNC(=O)OC(C)(C)C)C(=O)OC(C)(C)C
Activity [1]: Active

Molecule: c1ccc(-c2c3nc(c(-c4ccccc4)c4[nH]c(c(-c5ccccc5)c5nc(c(-c6ccccc6)c6[nH]c2c2ccccc62)-c2ccccc2-5)c2ccccc42)-c2ccccc2-3)cc1 [Ar4TBP]
IC50 ([2]; hacat): Not Active
IC50 ([3]; mcf7): Not Active

Molecule: NCCOCCOCCNC(=O)c1ccc(-c2c3nc(c(-c4ccc(C(=O)NCCOCCOCCN)cc4)c4[nH]c(c(-c5ccc(C(=O)NCCOCCOCCN)cc5)c5nc(c(-c6ccc(C(=O)NCCOCCOCCN)cc6)c6[nH]c2c2ccccc62)-c2ccccc2-5)c2ccccc42)-c2ccccc2-3)cc1
Activity [1]: Active

Molecule: O=C([O-])c1c(Cl)c(Cl)c(Cl)c(Cl)c1-c1c2cc(I)c(=O)c(I)c-2oc2c(I)c([O-])c(I)cc12.[K+].[K+]
Activity [1]: Active
